Measurements published in ChEMBL document CHEMBL2034835, “A solvent free, four-component synthesis and 1,3-dipolar cycloaddition of 4(H)-pyrans with nitrile oxides: synthesis and discovery of antimycobacterial activity of enantiomerically pure 1,2,4-oxadiazoles” (2012).
≈ marks a conversion by molar mass, not a printed value.

tested on: Mycobacterium tuberculosis; assay: Ratio of rifampicin MIC to compound MIC for Mycobacterium tuberculosis H37Rv; assay type: functional; details: not given

| Compound | Ratio |
| --- | --- |
| C[C@H](c1ccccc1)N1CC2=C(OC(N)=C(c3nc(-c4ccc(Cl)cc4)no3)C2c2ccc(Cl)cc2Cl)/C(=C/c2ccc(Cl)cc2Cl)C1 (stereo in doubt; 10h) | 1.7 |

tested on: Mycobacterium tuberculosis; assay: Antitubercular activity against Mycobacterium tuberculosis H37Rv after 28 days by agar dilution method; assay type: functional; details: not given
How it was run: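 Agar dilution, following NCCLS guidance, on Middlebrook 7H11 with OADC supplement containing ten-fold serial dilutions of drug. H37Rv inoculum was taken from fresh 7H11/OADC slants, adjusted to 1 mg/mL wet weight in 0.05% Tween 80 saline and diluted 10^-2 to about 10^7 cfu/mL. 5 µL was spotted per tube and incubated at 37 °C for 28 days. MIC is the lowest concentration giving complete growth inhibition.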

| Compound | MIC |
| --- | --- |
| Cc1ccc(/C=C2\CN([C@H](C)c3ccccc3)CC3=C2OC(N)=C(c2nc(-c4ccc(Cl)cc4)no2)C3c2ccc(C)cc2)cc1 (stereo in doubt; 9d) | 2.49 µM (≈ 1.56 µg/mL) |
| C[C@H](c1ccccc1)N1CC2=C(OC(N)=C(c3nc(-c4ccccc4)no3)C2c2cccc3ccccc23)/C(=C/c2cccc3ccccc23)C1 (stereo in doubt; 9i) | 18.8 µM (≈ 12.5 µg/mL) |
| Cc1ccc(/C=C2\CN([C@H](C)c3ccccc3)CC3=C2OC(N)=C(c2nc(-c4ccc(Cl)cc4)no2)C3c2ccc(C)cc2)cc1 (stereo in doubt; 10d) | 0.64 µM (≈ 0.401 µg/mL) |
| C[C@H](c1ccccc1)N1CC2=C(OC(N)=C(c3nc(-c4ccc(Cl)cc4)no3)C2c2cccc3ccccc23)/C(=C/c2cccc3ccccc23)C1 (stereo in doubt; 10j) | 4.48 µM (≈ 3.13 µg/mL) |
| Cc1ccc(/C=C2\CN([C@H](C)c3ccccc3)CC3=C2OC(N)=C(c2nc(-c4ccccc4)no2)C3c2ccc(C)cc2)cc1 (stereo in doubt; 10c) | 5.28 µM (≈ 3.13 µg/mL) |
| C[C@H](c1ccccc1)N1CC2=C(OC(N)=C(c3nc(-c4ccc(Cl)cc4)no3)C2c2ccccc2Cl)/C(=C/c2ccccc2Cl)C1 (stereo in doubt; 10f) | 0.15 µM (≈ 0.1 µg/mL) |
| C[C@H](c1ccccc1)N1CC2=C(OC(N)=C(c3nc(-c4ccccc4)no3)C2c2cccc3ccccc23)/C(=C/c2cccc3ccccc23)C1 (stereo in doubt; 10i) | 4.71 µM (≈ 3.13 µg/mL) |
| C[C@H](c1ccccc1)N1CC2=C(OC(N)=C(c3nc(-c4ccc(Cl)cc4)no3)C2c2ccccc2Cl)/C(=C/c2ccccc2Cl)C1 (stereo in doubt; 9f) | 0.6 µM (≈ 0.401 µg/mL) |
| C[C@H](c1ccccc1)N1CC2=C(OC(N)=C(c3nc(-c4ccc(Cl)cc4)no3)C2c2ccc(Cl)cc2Cl)/C(=C/c2ccc(Cl)cc2Cl)C1 (stereo in doubt; 10h) | 0.07 µM (≈ 0.0516 µg/mL) |
| C[C@H](c1ccccc1)N1CC2=C(OC(N)=C(c3nc(-c4ccccc4)no3)C2c2ccc(Cl)cc2Cl)/C(=C/c2ccc(Cl)cc2Cl)C1 (stereo in doubt; 10g) | 0.57 µM (≈ 0.4 µg/mL) |
| C[C@H](c1ccccc1)N1CC2=C(OC(N)=C(c3nc(-c4ccc(Cl)cc4)no3)C2c2ccccc2)/C(=C/c2ccccc2)C1 (stereo in doubt; 9b) | 5.22 µM (≈ 3.13 µg/mL) |
| C[C@H](c1ccccc1)N1CC2=C(OC(N)=C(c3nc(-c4ccccc4)no3)C2c2ccccc2Cl)/C(=C/c2ccccc2Cl)C1 (stereo in doubt; 10e) | 0.63 µM (≈ 0.399 µg/mL) |
| C[C@H](c1ccccc1)N1CC2=C(OC(N)=C(c3nc(-c4ccccc4)no3)C2c2ccccc2)/C(=C/c2ccccc2)C1 (stereo in doubt; 10a) | 2.76 µM (≈ 1.56 µg/mL) |
| C[C@H](c1ccccc1)N1CC2=C(OC(N)=C(c3nc(-c4ccc(Cl)cc4)no3)C2c2ccccc2)/C(=C/c2ccccc2)C1 (stereo in doubt; 10b) | 2.6 µM (≈ 1.56 µg/mL) |
| C[C@H](c1ccccc1)N1CC2=C(OC(N)=C(c3nc(-c4ccc(Cl)cc4)no3)C2c2ccc(Cl)cc2Cl)/C(=C/c2ccc(Cl)cc2Cl)C1 (stereo in doubt; 9h) | 0.27 µM (≈ 0.199 µg/mL) |
| C[C@H](c1ccccc1)N1CC2=C(OC(N)=C(c3nc(-c4ccccc4)no3)C2c2ccccc2)/C(=C/c2ccccc2)C1 (stereo in doubt; 9a) | 11.07 µM (≈ 6.25 µg/mL) |

same assay, conditions: Mycobacterium tuberculosis, H37Rv, 672 h; read-out: MIC

| Compound | MIC |
| --- | --- |
| C[C@H](c1ccccc1)N1CC2=C(OC(N)=C(c3nc(-c4ccc(Cl)cc4)no3)C2c2cccc3ccccc23)/C(=C/c2cccc3ccccc23)C1 (stereo in doubt; 9j) | 8.94 µM (≈ 6.25 µg/mL) |
| CC[C@@H](CO)NCCN[C@@H](CC)CO [ETHAMBUTOL] | 7.64 µM (≈ 1.56 µg/mL) |
| C[C@H](c1ccccc1)N1CC2=C(OC(N)=C(c3nc(-c4ccccc4)no3)C2c2ccc(Cl)cc2Cl)/C(=C/c2ccc(Cl)cc2Cl)C1 (stereo in doubt; 9g) | 1.11 µM (≈ 0.78 µg/mL) |
| C[C@H](c1ccccc1)N1CC2=C(OC(N)=C(c3nc(-c4ccccc4)no3)C2c2ccccc2Cl)/C(=C/c2ccccc2Cl)C1 (stereo in doubt; 9e) | 1.23 µM (≈ 0.779 µg/mL) |
| Cc1ccc(/C=C2\CN([C@H](C)c3ccccc3)CC3=C2OC(N)=C(c2nc(-c4ccccc4)no2)C3c2ccc(C)cc2)cc1 (stereo in doubt; 9c) | 10.5 µM (≈ 6.25 µg/mL) |
| CO[C@H]1/C=C/O[C@@]2(C)Oc3c(C)c(O)c4c(O)c(c(/C=N/N5CCN(C)CC5)c(O)c4c3C2=O)NC(=O)/C(C)=C\C=C\[C@H](C)[C@H](O)[C@@H](C)[C@@H](O)[C@@H](C)[C@H](OC(C)=O)[C@@H]1C [RIFAMPIN] | 0.12 µM (≈ 0.0988 µg/mL) |
| NNC(=O)c1ccncc1 [ISONIAZID] | 0.36 µM (≈ 0.0494 µg/mL) |

tested on: Mycobacterium tuberculosis; assay: Ratio of ethambutol MIC to compound MIC for Mycobacterium tuberculosis H37Rv; assay type: functional; details: not given

| Compound | Ratio |
| --- | --- |
| C[C@H](c1ccccc1)N1CC2=C(OC(N)=C(c3nc(-c4ccc(Cl)cc4)no3)C2c2ccc(Cl)cc2Cl)/C(=C/c2ccc(Cl)cc2Cl)C1 (stereo in doubt; 10h) | 109 |

tested on: Mycobacterium tuberculosis; assay: Ratio of isoniazid MIC to compound MIC for Mycobacterium tuberculosis H37Rv; assay type: functional; details: not given

| Compound | Ratio |
| --- | --- |
| C[C@H](c1ccccc1)N1CC2=C(OC(N)=C(c3nc(-c4ccc(Cl)cc4)no3)C2c2ccc(Cl)cc2Cl)/C(=C/c2ccc(Cl)cc2Cl)C1 (stereo in doubt; 10h) | 5.1 |

tested on: Mycobacterium tuberculosis; assay: Ratio of ciprofloxacin MIC to compound MIC for Mycobacterium tuberculosis H37Rv; assay type: functional; details: not given

| Compound | Ratio |
| --- | --- |
| C[C@H](c1ccccc1)N1CC2=C(OC(N)=C(c3nc(-c4ccc(Cl)cc4)no3)C2c2ccc(Cl)cc2Cl)/C(=C/c2ccc(Cl)cc2Cl)C1 (stereo in doubt; 10h) | 67.3 |
